Scp-1 inhibitor: blocks human Scp-1 phosphatase activity | 340,000 tested, 0.88% active | Q9GZU7 | Recombinant Scp1, phosphopeptide, malachite green phosphate absorbance | inhibition, % at 20 µM;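 active = inhibition above about 50% at 20 µM, limit read from the data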
Target sequence (Q9GZU7 76-261 limits assumed): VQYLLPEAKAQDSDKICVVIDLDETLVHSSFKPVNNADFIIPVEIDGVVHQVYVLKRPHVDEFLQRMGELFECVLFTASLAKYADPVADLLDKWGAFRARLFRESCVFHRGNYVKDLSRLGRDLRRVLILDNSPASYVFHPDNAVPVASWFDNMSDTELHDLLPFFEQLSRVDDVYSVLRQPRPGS
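Test system: SCP-1 phosphatase catalytic domain, residues 76-261; measured by: colorimetric phosphate reagent with accelerator and stabiliser, absorbance at 630 nm; timing: enzyme reaction 45 min at room temperature, colour 5 min, stabilisation 30 min; also added: Phosphorylated 17-residue peptide substrate; compound dosing: one concentration, 20 µM, with 1.0% DMSO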
PP5 primary: inhibitors of human protein phosphatase 5 (PP5); P53041; purified PP5c, OMFP substrate fluorescence; inhibition, % at 6.7 µM; 320,000 tested, 0.18% active;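 active = inhibition above the campaign's mean inhibition across all tested compounds plus 3 SD, cut at about 9.5% in these data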
LMPTP inh: blocks human LMPTP phosphatase; recombinant LMPTP-A, OMFP fluorogenic substrate, fluorescence intensity; 360,000 tested, 0.22% active; inhibition, % at 20 µM; P24666;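 active = compounds that cut the enzyme signal by at least half of the control window in the single-dose screen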
Target sequence (P24666 whole entry, looked up): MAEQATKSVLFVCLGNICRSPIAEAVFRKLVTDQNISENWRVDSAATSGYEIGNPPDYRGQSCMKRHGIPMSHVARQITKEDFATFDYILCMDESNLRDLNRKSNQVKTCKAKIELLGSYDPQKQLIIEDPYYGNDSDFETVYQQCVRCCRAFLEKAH
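Assay system: LMPTP-A enzyme. Input: 0.625 nM LMPTP-A final. Probe or stimulus: 400 µM OMFP. Compound dosing: single 20 µM dose. Schedule: 50 min dark incubation at room temperature. Detection: fluorescence intensity of OMFP turnover product. Read-out: percent inhibition versus substrate-only and uninhibited controls. Benchmarks: no-enzyme low control, uninhibited high control.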
STEP inh: STEP (human) phosphatase inhibition. P54829. recombinant STEP, OMFP fluorogenic substrate, fluorescence. inhibition, % at 20 µM. 360,000 tested, 0.25% active. AID 588621;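 active = inhibition at 20 µM, scaled per plate between control wells, above about 37%, limit read from the data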
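Assay system: isolated STEP enzyme. Buffer or medium: pH 6.0 Bis-Tris with DTT and Tween 20. Also added: fluorogenic phosphatase substrate OMFP at 25 µM final. Dosing: 20 µM, 1% DMSO. Timing: 20 min reaction, room temperature, in the dark. Measured by: fluorescence intensity, excitation 480 nm, emission 540 nm. Evaluation: normalized % inhibition.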
PP1 inh: blocks human PP1-alpha phosphatase, a PP5 counter-screen | P62136 | purified PP1alpha, OMFP fluorescence | inhibition, % at 6.7 µM | 320,000 tested, 0.9% active | AID 2235;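 active = inhibition above the mean inhibition of all tested compounds plus 3 SD, computed separately for each screening campaign, cut at about 15% in these data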
Target sequence (P62136 whole entry, looked up): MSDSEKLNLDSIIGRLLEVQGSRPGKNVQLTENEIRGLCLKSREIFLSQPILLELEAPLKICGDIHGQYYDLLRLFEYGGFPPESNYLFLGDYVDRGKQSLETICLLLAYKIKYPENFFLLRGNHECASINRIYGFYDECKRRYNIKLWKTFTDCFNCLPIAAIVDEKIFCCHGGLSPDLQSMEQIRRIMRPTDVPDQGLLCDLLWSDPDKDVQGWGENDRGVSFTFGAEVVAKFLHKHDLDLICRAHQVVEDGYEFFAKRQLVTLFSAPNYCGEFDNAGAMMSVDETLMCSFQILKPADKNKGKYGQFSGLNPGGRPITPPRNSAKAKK
Scp1 confirm: confirmation of human Scp-1 phosphatase inhibitors. 2,500 tested, 61% active. shares compounds with Scp-1 inhibitor. recombinant SCP-1 catalytic domain, phosphate release, malachite green absorbance. AID 540281. inhibition, % at 20 µM
Scp-1 MG ctr: counter-screen for Scp-1 inhibitors: colorimetric interference; shares compounds with Scp-1 inhibitor; Colorimetric interference counterscreen, malachite green absorbance 630 nm; apparent inhibition (interference), % at 20 µM; 2,500 tested, under 10 active;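 note: compounds added after enzyme reaction finished so only phosphate colour detection is probed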
Scp1 DSF: Scp-1 (human) binding by thermal shift | Recombinant SCP1, Sypro Orange thermal shift Tm | AID 540329 | thermal shift relative to vanadate control, % at 40 µM | shares compounds with Scp-1 inhibitor | 1,500 tested, 25% active;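 active = substances whose mean melting-temperature shift, as a percentage of the reference inhibitor's shift, reaches about 5.3%, limit read from the data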
STEP inh conf: confirmation of human STEP phosphatase inhibitors; shares compounds with STEP inh; recombinant STEP, OMFP fluorogenic substrate, fluorescence; inhibition, % at 20 µM; 520 tested, 32% active; AID 623866; call rule not given here
Of the large screens only hits and unclear results are named; the others gave an inactive call (follow-up assays come after a bar, where shown). Sampled rows, rich in hits. Any-hit rate of the full collection: about 1.9%.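 Rule for the calls, unless noted: active = inhibition of at least 30% at 20 µM; inactive = the rest.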

Cc1ccc(C(=O)N/N=C\c2ccc(OC(=O)c3cccc(F)c3)cc2)cn1	LMPTP inh 61.7, STEP inh 82.1 | STEP inh conf inactive
Cc1c(NC(=O)CC2NC(=O)NC2=O)c(=O)n(-c2ccccc2)n1C (stereo not drawn)	none (no result: Scp-1 inhibitor, LMPTP inh, STEP inh) | Scp1 confirm inactive | Scp-1 MG ctr inactive
Cc1cc(N2CCN(C(=O)c3ccco3)CC2)c2ccccc2n1	STEP inh 71.1 | STEP inh conf inactive
O=C1NC(=Nc2cccnc2)S/C1=C/c1ccc(F)cc1	Scp-1 inhibitor 87.4, STEP inh 61.2 | Scp1 confirm 50.4 | Scp-1 MG ctr inactive | Scp1 DSF inactive | STEP inh conf inactive
COCCCN(C(=S)Nc1c(C)cc(C)cc1C)C(C)c1ccccn1 (stereo not drawn)	STEP inh 46.4 | STEP inh conf 24.8
Cc1ccc(S(=O)(=O)Cn2nnnc2C(CC(C)C)N2CCN(c3ccccc3)CC2)cc1 (stereo not drawn)	none
COc1ccc(C(=O)NNC(=S)NC(=O)c2cccs2)cc1	none
O=C(N/N=C/C(Cl)=C/c1ccc([N+](=O)[O-])cc1)C(=O)Nc1cccc(C(=O)O)c1	STEP inh 46.3 | STEP inh conf inactive
Cc1ccc(COc2ccc(CNCCCN3CCCCCC3=O)cc2)cc1	STEP inh 75.4 | STEP inh conf inactive
CN(C)c1cc(-c2ccc(Cl)c(Cl)c2)oc(=O)c1Cl	Scp-1 inhibitor 106.6, LMPTP inh 59.7, STEP inh 96.2 | Scp1 confirm 81.3 | Scp-1 MG ctr inactive | Scp1 DSF inactive | STEP inh conf inactive
CCn1c(=O)c(=O)n(CC)c2cc(S(=O)(=O)Nc3ccc(C)cc3)ccc21	none
Cc1nc2c(c(=O)n1CCC1=CCCCC1)c1nc3ccccc3nc1n2/N=C/c1ccccc1	none
Cc1ccc(N2CC(C(=O)Nc3nnc(SCc4cccnc4)s3)CC2=O)cc1 (stereo not drawn)	none
COCCn1c(SCc2nc3sc(C(=O)OC)c(C)c3c(=O)[nH]2)nc2ccccc21	none
O=C(N/N=C/c1ccccc1)c1ccc(NC(=O)c2ccc(F)cc2)cc1	none
COc1cccc2cc(C(=O)Nc3cccc(C)n3)c(=O)oc12	Scp-1 inhibitor 102.1, STEP inh 55.7 | Scp1 confirm 60.5 | Scp-1 MG ctr inactive | Scp1 DSF inactive | STEP inh conf inactive
COc1ccccc1-n1nc(C(=O)O)c2ccccc2c1=O	none
COc1ccc(OC)c(Nc2nc(-c3sc(C)nc3C)cs2)c1	none
CC(=O)Oc1ccc(C(=O)Nc2cccc(C(=O)NC(C)(C)C)c2)cc1	none
O=C(N/N=C/c1cccc([N+](=O)[O-])c1)c1nc2ccccc2c(=O)[nH]1	none
O=C(COC(=O)CNC(=O)c1cccc([N+](=O)[O-])c1)Nc1cccc(S(=O)(=O)N2CCCCC2)c1	none
Oc1ccc(/C=C/c2cnccn2)cc1	none
CCOc1ccc(/C=N/NC(=O)c2[nH]c3ccc(C)cc3c2C)cc1	STEP inh 79.7 (no result: PP5 primary, PP1 inh) | STEP inh conf inactive
O=C(N/N=C/c1ccccc1Cl)c1nc2ccc([N+](=O)[O-])cc2c(=O)[nH]1	Scp-1 inhibitor 70.2, STEP inh 54.0 | Scp1 confirm 31.7 | Scp-1 MG ctr inactive | Scp1 DSF 7.5 | STEP inh conf inactive
CCOc1cc(/C=C2/NC(=O)NC2=O)cc(Br)c1OCc1ccc(C(=O)O)cc1	Scp-1 inhibitor 73.4, LMPTP inh 56.4, STEP inh 96.5 | Scp1 confirm 87.7 | Scp-1 MG ctr inactive | Scp1 DSF inactive | STEP inh conf inactive
O=C(O)c1ccc(Nc2nc(-c3ccc([N+](=O)[O-])cc3)nc3ccccc23)cc1	Scp-1 inhibitor 81.6, LMPTP inh 62.7, STEP inh 88.8 (no result: PP5 primary, PP1 inh) | Scp1 confirm 56.8 | Scp-1 MG ctr inactive | Scp1 DSF 9.2 | STEP inh conf inactive
CCOc1cccc(C2/C(=C(/O)c3ccc4c(c3)CC(C)O4)C(=O)C(=O)N2Cc2cccnc2)c1 (stereo not drawn)	none
COc1ccc(CCN2C(=O)C3C(C2=O)C2C=CC3C23CC3)cc1OC (stereo not drawn)	none
S=C(NCCCN1CCOCC1)Nc1cccc(-c2nnc3n2CCCCC3)c1	STEP inh 41.9 | STEP inh conf inactive
Cc1ccc2c(c1)C(=O)C(=O)N2CCCOc1ccccc1	none
CCOC(=O)c1cc(-c2ccc(/C=N\n3cnnc3)o2)ccc1Cl	none
CCOc1ccc(CC(=O)C2C(=O)CCCC2=O)cc1OCC	none
O=c1oc2c(CN3CCCCC3)c(O)ccc2cc1-c1nc2ccccc2[nH]1	none (no result: PP5 primary, PP1 inh)
Cc1cc(-c2csc(NCc3ccccc3)n2)c(C)n1C	none (no result: PP5 primary, PP1 inh)
O=C(O)CC/C(=N\Nc1ccc(S(=O)(=O)N2CCCC2)cc1[N+](=O)[O-])c1cccs1	Scp-1 inhibitor 63.0, STEP inh 97.0 (no result: PP5 primary, PP1 inh) | Scp1 confirm 56.8 | Scp-1 MG ctr inactive | Scp1 DSF 16.4 | STEP inh conf 82.5
CC(CC(=O)NCCc1ccc(S(N)(=O)=O)cc1)c1ccccc1 (stereo not drawn)	none
Cc1ccc(S(=O)(=O)Cc2ccc(C(=O)O)o2)cc1	Scp-1 inhibitor 86.5, STEP inh 55.3 | Scp1 confirm 50.4 | Scp-1 MG ctr inactive | Scp1 DSF 7.9 | STEP inh conf 50.4
COc1ccc2[nH]cc(CCNC(=O)Cc3c(F)cccc3Cl)c2c1	none
COc1c(/C=N/Nc2nc(N3CCCCC3)nc(N3CCCCC3)n2)cccc1[N+](=O)[O-]	none
CCN(CC)CCC(=O)Nc1ccc2c(c1)N(C(=O)CN(CC)CC)c1ccccc1CC2	none
Cc1ccc(N=C2NC(=O)/C(=C/c3cccnc3)S2)cc1C	STEP inh 45.3 | STEP inh conf inactive
Cc1c(C)n(C(=O)CSc2nc3ccccc3[nH]2)c2ccccc12	Scp-1 inhibitor 98.4, STEP inh 83.7 | Scp1 confirm 60.4 | Scp-1 MG ctr inactive | Scp1 DSF 5.8 | STEP inh conf 52.2
CCc1nnc(NC(=O)Cn2c(=O)oc3ccccc32)s1	none
CC(=O)N1N=C(c2cccc(NS(C)(=O)=O)c2)CC1c1cccs1 (stereo not drawn)	none
